Results published in ChEMBL document CHEMBL1147923, “Synthesis, docking studies and anti-inflammatory activity of 4,5,6,7-tetrahydro-2H-indazole derivatives” (Bioorg Med Chem, 2007).
Calls of active or inactive are those of the source.

Key:
[1] = test system: Rattus norvegicus; assay: Toxicity in arthritic Wistar rat assessed as gastric ulcerogenic response at 100 mg/kg, po; format: organism-based, Stomach; set-up: dose 100 mg/kg, route oral; conditions: in vivo
Outline: (§1)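 Arthritis induced as for adjuvant model. Two days later rats fasted overnight, then dosed orally (10 ml/kg) or with vehicle; indomethacin 10 mg/kg po as positive control. Rats killed 4 h later, stomachs opened along greater curvature. Ulcer index taken as summed lesion length (mm) in gastric mucosa.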

[2] = test system: Rattus norvegicus; assay: Antiinflammatory activity against carrageenan-induced Wistar rat paw oedema at 10 mg/kg, po; format: functional, organism-based; set-up: dose 10 mg/kg
Outline: (§2)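 Overnight-fasted rats dosed orally (10, 50, 100 mg/kg/10 ml) or with vehicle before carrageenan injection into the footpad. Equal volume of saline injected into left hindpaw. Rats killed 4 h later and hind paws cut and weighed. Oedema taken as right minus left paw weight; means ± SEM versus vehicle.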

[3] = test system: Rattus norvegicus; assay: Antiinflammatory activity against Freund's adjuvant-induced arthritis in Wistar rat assessed as reduction in joint size at 100 mg/kg, ip; format: functional, organism-based; set-up: dose 100 mg/kg
Outline: (§3)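 Arthritis induced by Freund's adjuvant injected into right paw; after 3 days paw height, paw width and joint width re-measured (day 0) and rats randomised. Dosed once daily for 3 further days (days 1–3), orally at 10 ml/kg or ip at 2 ml/kg, in vehicle 10% DMSO/10% Tween 80/80% water. Measurements taken at baseline, day 0 and days 1–4, compared with vehicle group.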

[4] = test system: Rattus norvegicus; assay: Antiinflammatory activity against Freund's adjuvant-induced arthritis in Wistar rat assessed as reduction in paw height at 100 mg/kg, po; format: functional, organism-based; set-up: dose 100 mg/kg; outline: as §3
[5] = test system: Rattus norvegicus; assay: Antiinflammatory activity against Freund's adjuvant-induced arthritis in Wistar rat assessed as reduction in joint size at 100 mg/kg, po; format: functional, organism-based; set-up: dose 100 mg/kg; outline: as §3
[6] = test system: Rattus norvegicus; assay: Antiinflammatory activity against carrageenan-induced Wistar rat paw oedema at 50 mg/kg, po; format: functional, organism-based; set-up: dose 50 mg/kg; outline: as §2
[7] = test system: Rattus norvegicus; assay: Antiinflammatory activity against carrageenan-induced Wistar rat paw oedema at 100 mg/kg, po; format: functional, organism-based; set-up: dose 100 mg/kg; outline: as §2
[8] = test system: Rattus norvegicus; assay: Antiinflammatory activity against Freund's adjuvant-induced arthritis in Wistar rat assessed as reduction in paw height at 100 mg/kg, ip; format: functional, organism-based; set-up: dose 100 mg/kg; outline: as §3
[9] = test system: Rattus norvegicus; assay: Antiinflammatory activity against Freund's adjuvant-induced arthritis in Wistar rat assessed as reduction in paw width at 100 mg/kg, po; format: functional, organism-based; set-up: dose 100 mg/kg; outline: as §3
[10] = test system: Rattus norvegicus; assay: Antiinflammatory activity against Freund's adjuvant-induced arthritis in Wistar rat assessed as reduction in paw width at 100 mg/kg, ip; format: functional, organism-based; set-up: dose 100 mg/kg; outline: as §3
[11] = test system: Rattus norvegicus; assay: Antiinflammatory activity against Freund's adjuvant-induced arthritis in Wistar rat assessed as reduction in joint width at 10 mg/kg, po; format: functional, organism-based; set-up: dose 10 mg/kg; outline: as §3
[12] = test system: Rattus norvegicus; assay: Antiinflammatory activity against Freund's adjuvant-induced arthritis in Wistar rat assessed as reduction in paw height at 50 mg/kg, po; format: functional, organism-based; set-up: dose 50 mg/kg; outline: as §3
[13] = test system: Rattus norvegicus; assay: Antiinflammatory activity against Freund's adjuvant-induced arthritis in Wistar rat assessed as reduction in paw width at 50 mg/kg, po; format: functional, organism-based; set-up: dose 50 mg/kg; outline: as §3
[14] = test system: Rattus norvegicus; assay: Antiinflammatory activity against Freund's adjuvant-induced arthritis in Wistar rat assessed as reduction in paw height at 10 mg/kg, po; format: functional, organism-based; set-up: dose 10 mg/kg; outline: as §3
[15] = test system: Rattus norvegicus; assay: Antiinflammatory activity against Freund's adjuvant-induced arthritis in Wistar rat assessed as reduction in paw width at 10 mg/kg, po; format: functional, organism-based; set-up: dose 10 mg/kg; outline: as §3
[16] = test system: Rattus norvegicus; assay: Antiinflammatory activity in Wistar rat assessed as reduction of carrageenan-induced paw oedema; format: functional, organism-based; outline: as §2
[17] = test system: Rattus norvegicus; assay: Antinociceptive activity in Wistar rat assessed as increase in latency time at 100 mg/kg, ip; format: functional, organism-based; set-up: dose 100 mg/kg
Outline: (§4)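 Freund's adjuvant-arthritic rats given ip dosing (10 ml/kg) or vehicle once daily for 4 days. Hot-plate test the day after the last injection at 55 ± 0.5 °C, set for 15–18 s control latency. Latency to hind-paw licking or jump recorded, 60 s cut-off. Each rat tested twice, 30 min apart. Normal rats included as controls.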

[18] = test system: Rattus norvegicus; assay: Antiinflammatory activity against Freund's adjuvant-induced arthritis in Wistar rat assessed as reduction in joint width at 50 mg/kg, po; format: functional, organism-based; set-up: dose 50 mg/kg; outline: as §3
[19] = test system: Rattus norvegicus; assay: Antinociceptive activity in Wistar rat assessed as increase in latency time at 50 mg/kg, ip; format: functional, organism-based; set-up: dose 50 mg/kg; outline: as §4
[20] = test system: Rattus norvegicus; assay: Toxicity in arthritic Wistar rat assessed as gastric ulcerogenic response at 10 mg/kg, po; format: organism-based, Stomach; set-up: dose 10 mg/kg, route oral; conditions: in vivo; outline: as §1

Measured: Activity

FC(F)(F)c1ccnc(-n2nc3c(c2-c2ccccc2)CCCC3)n1
active: [4] | [8] | [10]
Non-toxic: [1]
inactive: [2] | [3] | [5] | [6] | [7] | [9]

FC(F)(F)c1ccc(-n2nc3c(c2-c2ccccc2)CCCC3)cc1
active: [3] | [16] Dose-dependent effect | [8] | [17] | [10] | [19]
Non-toxic: [1]
not listed: [2] | [6] | [7] | [20]
inactive: all other assays above

COc1ccc2c(c1)c(CC(=O)O)c(C)n2C(=O)c1ccc(Cl)cc1 [INDOMETHACIN]
Toxic: [20]
